Measurements gathered from unrelated publications.

The AUC(0-inf) of COCC(=O)N1CCc2[nH]c3c(Cl)c(Cl)ccc3c2[C@@H]1C is reported as 3.28 µM·h (C57BL/6 mouse, blood; intravenous, 1 mg/kg).
The AUC(0-inf) of O=C1CCC(N2Cc3cc(C4CCN(Cc5ccccc5)CC4)ccc3C2=O)C(=O)N1 (centres unmarked) is reported as 603 ng·h/mL (male CD-1 mouse, plasma; oral, 3 mg/kg).
The AUC(0-inf) of NCc1cc2c(cc1F)C(=O)N(C1CCC(=O)NC1=O)C2 (centres unmarked) is reported as 149 ng·h/mL (male CD-1 mouse, plasma; intravenous, 1 mg/kg).
With NCc1ccc(-c2nn(Cc3ccccc3)c3ccccc23)o1 the AUC(0-t) was 1310 ng·h/mL (male CD-1 mouse, plasma; intravenous, 5 mg/kg).
CC(C)[C@@H](CS(=O)(=O)C(C)C)N1C(=O)[C@@](C)(CC(=O)O)C[C@H](c2cccc(Cl)c2)[C@H]1c1ccc(Cl)cc1 gave an AUC(0-inf) of 172 ng·h/mL (FVB mouse, brain; intravenous, 20 mg/kg, single dose).
The AUC(0-inf) of Cc1nc2ccc(OCc3ccc(C(F)(F)F)cc3)cc2[nH]1 is reported as 3800 ng·h/mL (male BALB/c mouse, plasma; intravenous, 1 mg/kg).
With CCn1c(=O)c(-c2cc(NC(=O)Nc3ccccc3)c(F)cc2Br)cc2cnc(NC)cc21 the AUC was 2310 ng·h/mL (male mouse, plasma; oral, 15 mg/kg, single dose).
CO[C@H]1/C=C/O[C@@]2(C)Oc3c(C)c(O)c4c(c3C2=O)C2=NC3(CCN(CC(C)C)CC3)NC2=C(NC(=O)/C(C)=C\C=C\[C@H](C)[C@H](O)[C@@H](C)[C@@H](O)[C@@H](C)[C@H](OC(C)=O)[C@@H]1C)C4=O gave an AUC of 8070 ng·h/mL (female CD-1 mouse, plasma; intravenous, 5 mg/kg).
CCOC(=O)C1=C(CN2CCC[C@@H]2C(=O)Nc2ccc(B(O)O)cc2)NC(c2nccs2)=N[C@H]1c1ccc(F)cc1Br gave an AUC(0-inf) of 723 ng·h/mL (CD-1 mouse, plasma; intravenous, 2 mg/kg).
Cc1ccc(CCC(=O)Nc2nnc(S(N)(=O)=O)s2)cc1 gave an AUC of 12.5 µM·h (male BALB/c mouse, plasma; oral, 20 mg/kg).
The AUC(0-inf) of OCc1nc2ccc(NCc3ccc(C(F)(F)F)cc3)cc2[nH]1 is reported as 482 ng·h/mL (male BALB/c mouse, plasma; intravenous, 1 mg/kg).
The AUC(0-inf) of COc1cccc2c(N3CCC(CCP(=O)(O)O)CC3)ncnc12 is reported as 751 ng·h/mL (female C57BL/6 mouse, brain; subcutaneous, 50 mg/kg).
The AUC(0-inf) of CN(C)C(=O)c1cc2cnc(Nc3ccc(-c4ccc5c(=O)cc(N6CCOCC6)oc5c4)cc3)nc2n1C1CCCC1 is reported as 2890 ng·h/mL (BALB/c mouse, plasma; oral, 20 mg/kg).
The AUC(0-inf) of CCOC(=O)c1c(NC(=O)CNC(C)C)sc2c1CCCCC2 is reported as 19300 ng·h/mL (male mouse, plasma; intraperitoneal, 100 mg/kg, single dose).
